In the library only some 8.7% were active in any assay of this set; here they are far more common.
PostGolgi yeast: phenotypic screen on post-Golgi transport, primary screen; inhibition, % at 10 µM; 98,000 compounds, 0.9% hits; post-Golgi transport phenotypic cell assay; AID 739, 2007;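 note: yeast cells grown in 1536-well plates; yeast grown about 18 h at 30C before absorbance read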
Ecoli WT expand: growth inhibitors of wild-type E. coli, primary screen, strain BW25113, expanded library, OD600; AID 710, 2007; growth inhibition, % at 100 µM; OD600 absorbance; 98,000 compounds, 0.15% hits;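 active = growth inhibition above about 50% at one test dose, limit read from the data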;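 note: growth measured after 20 h incubation at 37 °C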
tolC growth inh: growth inhibitors of E. coli tolC mutant, primary screen, strain BW25113 ΔtolC::kan, 384-well. OD615. 65,000 compounds, 2.2% hits. AID 573, 2007. growth inhibition, % at 10 µM (by protocol);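 active = growth inhibition at or above a cutoff equal to the mean over every tested compound plus 3 SD, cut at about 60% in these data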;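 note: growth measured after 20 h incubation at 37 °C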
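test system = E. coli BW25113 ΔtolC::kan bacteria | medium = LB with kanamycin 50 µg/mL | signal = OD at 615 nm | schedule = 37 °C, 20 h exposure | evaluation = % inhibition of E. coli growth | compound dosing = one dose of 10 µM final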
Pyk2 oligo antag: antagonists of Pyk2 self-association, primary screen, Q293 cells, FERM NanoBiT luminescence, HTS; Protein-tyrosine kinase 2-beta (Homo sapiens), Q14289; active compounds read low; z-score (the deposit names both 25 µM and 10 µM); 99,000 compounds, 0.83% hits; AID 1347419, 2020;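 active = Z-score of -3 or lower, scaled per plate to the spread of control and sample wells; inactive = z-score above -3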;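 note: negative z-score means lost luminescence so less FERM oligomerization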
Target sequence (Q14289 whole entry, looked up): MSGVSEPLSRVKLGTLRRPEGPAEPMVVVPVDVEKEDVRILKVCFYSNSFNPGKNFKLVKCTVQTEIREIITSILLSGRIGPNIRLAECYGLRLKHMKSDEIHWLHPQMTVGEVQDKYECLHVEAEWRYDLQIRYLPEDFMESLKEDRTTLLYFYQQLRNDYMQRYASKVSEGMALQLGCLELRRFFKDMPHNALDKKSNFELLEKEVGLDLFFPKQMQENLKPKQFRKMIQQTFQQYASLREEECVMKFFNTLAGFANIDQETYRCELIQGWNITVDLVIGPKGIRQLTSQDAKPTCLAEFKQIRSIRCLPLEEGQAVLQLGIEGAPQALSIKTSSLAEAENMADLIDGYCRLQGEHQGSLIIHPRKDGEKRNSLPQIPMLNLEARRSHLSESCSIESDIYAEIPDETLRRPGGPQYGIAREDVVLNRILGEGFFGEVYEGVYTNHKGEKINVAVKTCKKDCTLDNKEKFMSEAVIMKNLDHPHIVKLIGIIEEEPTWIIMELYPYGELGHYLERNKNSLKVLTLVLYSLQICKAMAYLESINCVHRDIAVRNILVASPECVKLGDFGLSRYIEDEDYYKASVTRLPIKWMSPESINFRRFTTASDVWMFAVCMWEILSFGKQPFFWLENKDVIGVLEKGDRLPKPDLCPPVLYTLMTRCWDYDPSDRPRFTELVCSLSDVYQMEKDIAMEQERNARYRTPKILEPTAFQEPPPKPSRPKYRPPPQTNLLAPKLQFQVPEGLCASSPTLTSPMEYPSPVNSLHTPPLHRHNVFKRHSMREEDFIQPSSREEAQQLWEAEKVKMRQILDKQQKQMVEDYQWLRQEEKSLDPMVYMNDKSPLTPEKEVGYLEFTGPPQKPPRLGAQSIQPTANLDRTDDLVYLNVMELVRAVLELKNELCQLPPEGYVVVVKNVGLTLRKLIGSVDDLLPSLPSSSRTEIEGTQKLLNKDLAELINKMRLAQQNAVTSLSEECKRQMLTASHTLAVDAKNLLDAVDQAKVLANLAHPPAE
PostGolgi ctrl: growth inhibition of yeast control strain, primary screen, counter-screen for post-Golgi transport modulator project; efflux-deficient yeast background strain, growth absorbance A615, 16 h; inhibition, % at 10 µM; 98,000 compounds, 5% hits; AID 738, 2007
Cav3 T inh: Cav3.2 calcium influx blockers – cell-based, Fluo-4 calcium fluorescence, FDSS, MLSMR library, primary screen | Voltage-dependent T-type calcium channel subunit alpha-1H (Homo sapiens), O95180 | Cav3.2-expressing cells; active compounds read low | AID 449739, 2010 | B-score at 10 µM | 100,000 compounds, 4% hits;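 active = single-dose well whose peak fluorescence ratio is a statistical outlier from its plate by either plate-standardised score or position-corrected B-score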
* = called active by the depositor; . = no result given. Cut-off read from the data, not from the text of the source, unless noted: active = inhibition above about 30%; inactive = the rest.

SMILES | PostGolgi yeast | Ecoli WT expand | tolC growth inh | Pyk2 oligo antag | PostGolgi ctrl | Cav3 T inh
COC(=O)C1CCN(C(=O)c2ccccc2Oc2ccccc2)CC1 | 12 | 5 | -1 | -0.14 | 12 | -0.043
CC1CCN(CC(=O)N2c3ccccc3CCc3ccccc32)CC1 | . | . | -11 | 1.6 | . | 1.4
COc1ccc2nc(C)c3cc(C)oc3c2c1 | -4 | 13 | 22 | 0.57 | -2 | -0.36
CCn1c(C(=O)N2CCC(C(=O)NCCCSC3CCCCC3)CC2)cc2sccc21 | -1 | -27 | 84* | . | 20 | -7*
O=C1CCCc2ccccc2N1Cc1ccc(Cl)cc1 | 7 | 9 | . | -1 | 22 | -2.5
Cc1ccc(NC(=O)N2C(=O)C3(OCCO3)c3ccccc32)cc1 | -19 | 2 | -6 | 0.26 | 12 | 0.7
CC(C)OC(=O)CC12CN(C)CC(CC(=O)OC(C)C)(CN(C)C1)C2=O | 0 | 3 | . | -0.25 | 0 | -0.25
Cc1sc2ncn(CC(=O)NCCCC(=O)N3CCN(c4ncccn4)CC3)c(=O)c2c1C | 2 | 1 | -4 | 1.6 | 3 | 0.13
C=CCn1c(C)cc(C(=O)CSc2n[nH]c(N)n2)c1C | -2 | -1 | . | 0.38 | 3 | -0.095
COc1ccc2nc(SCC(=O)N3CCN(c4ccc(F)cc4)CC3)c(C#N)cc2c1 | . | . | . | 1.6 | . | -0.93
CCO[C@H]1OC(C(=O)N2CCN(C)CC2)=C[C@@H](C)[C@@H]1CCCO | . | . | . | . | . | 0.24
C=C(C)CNC(=S)NNC(=O)CCn1c2ccc(Cl)cc2c2cc(Cl)ccc21 | . | . | . | 0.23 | . | .
c1ccc(-c2ccc(-c3cn4c(n3)CCC4)cc2)cc1 | 0 | -2 | . | -0.58 | 33* | -0.088
Cc1cc(O)c(C(C)C)cc1NC(=O)c1ccc(Cl)cc1 | -2 | 7 | . | 0.06 | 10 | -6.3*
COc1cc(/C=C2/N=C(c3ccccc3)OC2=O)c(F)cc1OCc1ccccc1 | . | . | . | . | . | -1.3
COc1ccc(S(=O)(=O)NCc2ccco2)c2ccccc12 | 4 | -11 | 21 | 0.04 | 34* | -4.2*
Cc1cc(C)c2oc(-c3ccc(C)c(NC(=S)NC(=O)c4cccs4)c3)nc2c1 | -1 | 6 | . | -3.7* | 5 | 0.035
Cc1ccc(CSCC(=O)N2CCN(Cc3ccc4c(c3)OCO4)CC2)cc1 | . | . | . | -0.23 | . | -4.1
COCCCNCC(=O)Nc1ccc(OC(F)(F)F)cc1 | 9 | -12 | -16 | 0.84 | 42* | .
O=c1oc(-c2ccccc2)nc2c1C1(CCCCC1)Cc1ccccc1-2 | 0 | -12 | . | 0.4 | -3 | -0.27
CCOC(=O)Cc1c(C)c2ccc(N(CC)CC)cc2oc1=O | 46* | -2 | 17 | 0.84 | 1 | .
COc1ccc(C(=O)C/C(=C\C(=O)c2ccc(C)cc2)c2ccccc2)cc1 | -5 | -30 | . | -0.31 | 4 | -4.2*
O=C(COc1ccc(Cl)cc1Cl)NNC(=S)Nc1ccc(F)cc1 | 4 | 5 | . | -0.66 | 38* | -0.41
COc1cccc(SCc2noc(C(=O)NCC3CC3)c2C(=O)NCC2CC2)c1 | . | . | . | . | . | -0.77
CCc1ccc(OCCNC(=O)c2ccccc2SCc2ccccc2)cc1 | -4 | -11 | . | -1.6 | 19 | -6.8*
SMILES | PostGolgi yeast | Ecoli WT expand | tolC growth inh | Pyk2 oligo antag | PostGolgi ctrl | Cav3 T inh
Cc1cc(=O)oc2c(CN3CCCCC3)c(O)c(Cl)cc12 | 38* | -6 | 1 | 0.48 | -3 | 0.0073
Cc1ccc(C(=O)Nc2cccc(N(C)S(C)(=O)=O)c2)cc1S(=O)(=O)Nc1ccccc1 | -5 | -4 | . | -3.1* | -2 | -1
COc1ccc(Nc2nnc(-c3ccc(N4CCOCC4)c([N+](=O)[O-])c3)c3ccccc23)cc1 | -2 | -5 | . | -0.16 | 20 | -0.024
C[C@H](O)CC1=C[C@H](O)[C@@H](C)OC1=O | . | . | . | . | . | 0.69
Cc1ccccc1-c1nc(CN2CCC(C(=O)NCCC3=CCCCC3)CC2)c(C)o1 | 2 | 16 | 65* | 1.2 | 9 | -7.1*
CSCC(=O)NS(=O)(=O)c1ccc(C)cc1 | . | . | . | . | . | 0.44
O=S(=O)(NC1CCCCC1)c1ccc(Br)cc1 | -4 | -4 | 16 | -0.96 | 32* | -1.5
Cc1cc(C(=O)CN2C(=O)NC3(CCCc4ccccc43)C2=O)c(C)n1Cc1cccs1 (configuration not stated) | 0 | -15 | 41 | 0.25 | 11 | -7.4*
Cn1c(=O)c2c(nc(NCc3ccco3)n2Cc2ccccc2Cl)n(C)c1=O | 4 | 0 | -16 | 1.1 | -3 | 0.076
CCc1nc(N2CCCC(C)C2)c2oc3ccccc3c2n1 (configuration not stated) | 10 | 10 | 100* | -0.28 | 47* | -3.3
Cc1cc(C(F)(F)F)n(-c2nc(C(=O)Nc3ccccc3Oc3ccccc3)cs2)n1 | -5 | -9 | . | . | 4 | -4.4*
COc1cccc2sc(Nc3nc(-c4ccccn4)cs3)nc12 | 98* | -1 | 98* | -1.6 | 87* | -0.9
CCCn1c(=S)[nH]c2cc(C(=O)N3CCCC(C(=O)OCC)C3)ccc2c1=O (configuration not stated) | 0 | -8 | 16 | 0.25 | 9 | -2.9
Brc1ccc(C2C3=C(Nc4ncnn42)c2ccccc2OC3c2ccncc2)cc1 (configuration not stated) | -3 | 5 | . | -3.8* | 40* | -4.9*
Cc1ccc(-c2cc(-c3ccccc3[N+](=O)[O-])[nH]n2)c(O)c1 | -2 | 26 | . | -1.6 | 41* | .
Cc1ccc(CN(C(=O)C(F)(F)F)C(C(=O)NC2CCCCC2)c2ccco2)cc1 (configuration not stated) | . | . | . | 0.22 | . | -5.4*
O=C(c1ccco1)n1nc(-c2ccccc2)nc1NCc1ccco1 | 16 | -4 | -1 | -0.43 | 9 | -0.049
Cc1onc(-c2ccccc2Cl)c1C(=O)Nc1nc2c(s1)CCCC2 | 4 | -7 | . | -2.9 | 43* | -1.9
O=C(c1ccccc1)c1c[nH]c(C(=O)NCCCn2ccnc2)c1 | 0 | -5 | . | 0.01 | 11 | .
Cn1c(SCC(=O)Nc2ccc3nc(SCC(=O)N4CCCC4)sc3c2)nnc1-c1ccc(N)cc1 | 2 | -2 | . | -0.7 | 0 | .

Source: PubChem (several laboratories)
